Bioassay records deposited in PubChem BioAssay by several laboratories.
A selection: hits, their analogues and other compounds. The true share with any hit is near 2.9%.
SUMO Mot1 rescue – blocks SUMOylation pathway, rescuing yeast Mot1-301 growth. growth rescue, % at 18.8 µM. S. cerevisiae Mot1-301 growth rescue, ATP luminescence, 38.5C; percent above DMSO median, 100 means doubled. AID 2716. actives 1% (n = 320,000);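 active means every valid replicate shows activation above 250% relative to neutral control wells; inactive means the rest, any valid replicate at or below 250%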;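 further: OY570 slx delta 5 strain wells were the positive control but not used for scaling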
NALP1 inh – NALP1 inhibition; S. cerevisiae NALP1/ASC/caspase-1 growth, X-gal OD620, 72 h; inhibition, % at 10 µM; actives 0.61% (n = 280,000); AID 2071; in the data active means inhibition mostly above about 24%, no sharp cut-off; inactive means mostly below about 32%
FID counter – fluorescent intercalator displacement, NS3 helicase counter-screen; DNA fluorescent intercalator displacement, fluorescence; actives 0.17% (n = 290,000); inhibition, % at 7.9 µM; in the data active means inhibition above about 37%;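 further: 0% = vehicle and 100% = reference compound; higher means more ethidium bromide displaced from hairpin DNA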
IMP-1 inh – inhibitors of Pseudomonas aeruginosa IMP-1 metallo-beta-lactamase | purified IMP-1, nitrocefin hydrolysis, epi-absorbance fluorescence | inhibition, % at 5.6 µM | actives 0.45% (n = 290,000) | AID 1556;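 active means inhibition above the mean plus 3 SD of all compounds in the same screening run, cut at about 4.5% in these data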;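 further: 0% = IMP-1 with DMSO and 100% = DMSO wells lacking enzyme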
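Assay system: purified recombinant IMP-1 beta-lactamase. Input: IMP-1 0.2 nM before substrate addition. Buffer or medium: Zinc- and detergent-supplemented HEPES buffer, pH 7.1. Schedule: 25 °C, 15 min preincubation, 25 min reaction. Signal: Epi-absorbance fluorescence, 480 nm excitation, 530 nm emission. Evaluation: percent inhibition from optical density relative to buffer-blank wells.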
VIM-2 inhibitor – inhibitors of Pseudomonas aeruginosa VIM-2 metallo-beta-lactamase | purified VIM-2, nitrocefin hydrolysis, epi-absorbance fluorescence | inhibition, % at 5.6 µM | actives 0.89% (n = 290,000) | AID 1527;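 active means inhibition above the mean of all tested compounds plus 3 SD, cutoff set per screening run, cut at about 7.5% in these data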;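 further: red hydrolysis product quenches plate fluorescence so inhibitors raise well fluorescence; 0% = enzyme with DMSO and 100% = DMSO without enzyme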
SUMO HTRF inh – inhibitors of human SUMOylation (UBC9); HTRF SUMOylation assay, SAE1/SAE2 + UBC9, in vitro; actives 0.36% (n = 290,000); AID 2006; P63279; inhibition, % at 35 µM; in the data active means inhibition above about 50%, passing the limit was not always enough
Target sequence (P63279 whole entry, looked up): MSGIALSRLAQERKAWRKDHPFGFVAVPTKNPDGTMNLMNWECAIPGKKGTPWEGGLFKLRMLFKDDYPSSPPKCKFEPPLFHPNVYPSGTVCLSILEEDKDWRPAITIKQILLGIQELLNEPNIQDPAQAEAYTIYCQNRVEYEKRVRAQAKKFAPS
The depositor's hits bear a star.

What do the screens show for `O=C(N/N=C/c1cc(Cl)cc(Cl)c1O)c1ccncc1`?
SUMO Mot1 rescue: 95; NALP1 inh: -26; FID counter: 0; IMP-1 inh: -1; VIM-2 inhibitor: -3; SUMO HTRF inh: 58*

What do the screens show for `COCCNC(=O)CCc1c(C)nc2c(-c3ccc(F)cc3)c(C)nn2c1C`?
SUMO Mot1 rescue: -5; NALP1 inh: 36*; FID counter: -20; IMP-1 inh: -2; VIM-2 inhibitor: 2; SUMO HTRF inh: 3

How did CC(=O)Oc1ccc2nc(-c3ccc(Br)o3)oc(=O)c2c1 do in these assays?
SUMO Mot1 rescue: -18; FID counter: -5; IMP-1 inh: -4; VIM-2 inhibitor: 0; SUMO HTRF inh: -2

How did Cc1cccc(OCCn2nnc3ccccc32)c1C do in these assays?
SUMO Mot1 rescue: -18; NALP1 inh: 8; FID counter: -22; IMP-1 inh: -2; VIM-2 inhibitor: -2; SUMO HTRF inh: -7

How did CN1CCN(CC(=O)Nc2c(C(=O)c3ccccc3)oc3ccccc23)CC1 do in these assays?
SUMO Mot1 rescue: 4; NALP1 inh: 0; FID counter: 11; IMP-1 inh: -2; VIM-2 inhibitor: 10*; SUMO HTRF inh: -6

What do the screens show for `Nc1ncc(Br)cc1S(=O)(=O)NCCC(=O)NC1CCCCC1`?
SUMO Mot1 rescue: 3; NALP1 inh: 8; FID counter: -18; IMP-1 inh: -3; VIM-2 inhibitor: -4

What do the screens show for `CN(C)C(C)(C)C#CCC(c1ccccc1)c1ccccc1`?
SUMO Mot1 rescue: -17; NALP1 inh: 64*; FID counter: 14; IMP-1 inh: -2; VIM-2 inhibitor: 0; SUMO HTRF inh: -5

How did COc1cc(OC)cc(C(=O)N[C@H](C(=O)Nc2ccc(S(=O)(=O)N(C)C)cc2)C(C)C)c1 do in these assays?
SUMO Mot1 rescue: -11; NALP1 inh: 4; FID counter: -20; IMP-1 inh: -2; VIM-2 inhibitor: -2; SUMO HTRF inh: -14

What do the screens show for `COc1ccc(NC(=O)c2cc3cccc(OC)c3oc2=Nc2ccc(C(=O)O)cc2)cc1OC`?
NALP1 inh: 28*; FID counter: 1; IMP-1 inh: -1; VIM-2 inhibitor: 0; SUMO HTRF inh: 2

How did COc1ccccc1OCC(=O)OC/C(O)=C(\C#N)c1nc2ccccc2[nH]1 do in these assays?
SUMO Mot1 rescue: 466; NALP1 inh: 20; FID counter: -2; IMP-1 inh: 1; VIM-2 inhibitor: 11*; SUMO HTRF inh: -22

What do the screens show for `CCOc1ccc(N/C(N)=N/c2nc(CSc3nnc(C)s3)cc(=O)[nH]2)cc1`?
SUMO Mot1 rescue: 3; NALP1 inh: 39*; FID counter: -7; IMP-1 inh: -4; VIM-2 inhibitor: -3; SUMO HTRF inh: 8

How did Cc1ccc(Nc2c(-c3ccccn3)nc3cc(C)ccn23)cc1 do in these assays?
NALP1 inh: -3; FID counter: 1; IMP-1 inh: -4; VIM-2 inhibitor: 8.3*; SUMO HTRF inh: -61

What do the screens show for `CC(=O)N1C(C(=O)O)CSC1c1ccc(C)cc1` (stereo not drawn)?
SUMO Mot1 rescue: 14; NALP1 inh: 42*; SUMO HTRF inh: -6

How did CC(C)c1nnc(NC(=O)CCC(=O)N2CCN(c3ccccc3F)CC2)s1 do in these assays?
SUMO Mot1 rescue: 24; NALP1 inh: 10; FID counter: -42; IMP-1 inh: -2; VIM-2 inhibitor: -2; SUMO HTRF inh: -3

What do the screens show for `S=c1sc2c(N3CCN(Cc4ccccc4)CC3)ncnc2n1-c1ccccc1`?
SUMO Mot1 rescue: 70; NALP1 inh: 5; FID counter: 1; IMP-1 inh: -2; VIM-2 inhibitor: -5; SUMO HTRF inh: 18

Results for CC(=O)NC(c1ccc(C(C)C)cc1)c1ccc2cccnc2c1O (stereo not drawn) ?
SUMO Mot1 rescue: 33; NALP1 inh: -12; FID counter: -33; IMP-1 inh: -3; VIM-2 inhibitor: -3; SUMO HTRF inh: 56*

How did COC(=O)c1cc2c(s1)-c1ccccc1OC2 do in these assays?
SUMO Mot1 rescue: -8; NALP1 inh: -2; SUMO HTRF inh: 46

Results for CCCc1nc2c(=O)n(C)c(=O)nc-2n(C)n1 ?
NALP1 inh: -4; FID counter: 3; IMP-1 inh: 0; VIM-2 inhibitor: -1; SUMO HTRF inh: 98*

What do the screens show for `CC(C)Cn1cc(Cl)c(=O)n(CC(C)C)c1=O`?
SUMO Mot1 rescue: 127; NALP1 inh: 14; FID counter: -9; IMP-1 inh: -2; VIM-2 inhibitor: -4; SUMO HTRF inh: 12

How did CCCN1CC(O)=C(C#N)C1=O do in these assays?
SUMO Mot1 rescue: 136; NALP1 inh: -10; FID counter: 3; IMP-1 inh: -2; VIM-2 inhibitor: 0; SUMO HTRF inh: -3

What do the screens show for `O=[N+]([O-])c1cc([N+](=O)[O-])c(Oc2c(Cl)cccc2Cl)cc1NN1CCCCC1`?
SUMO Mot1 rescue: -3; NALP1 inh: 9; FID counter: -2; IMP-1 inh: 4.8*; VIM-2 inhibitor: 2; SUMO HTRF inh: 2

Results for C/C(=N/NC(=O)CN1CCN(S(=O)(=O)c2ccc(Br)cc2)CC1)c1ccco1 ?
SUMO Mot1 rescue: -11; NALP1 inh: 18; FID counter: -13; IMP-1 inh: -5; VIM-2 inhibitor: -6; SUMO HTRF inh: -11

How did CCc1ccccc1NC(=O)N1CCCC(CCC(=O)N(C)CCc2ccccn2)C1 (stereo not drawn) do in these assays?
SUMO Mot1 rescue: -12; NALP1 inh: 4; FID counter: -15; IMP-1 inh: -2; VIM-2 inhibitor: 0; SUMO HTRF inh: -9

What do the screens show for `COc1ccc(C(=O)c2coc3c2C(=O)C(=O)c2ccccc2-3)cc1`?
SUMO Mot1 rescue: -72; NALP1 inh: 10; FID counter: -9; IMP-1 inh: 12*; VIM-2 inhibitor: 5; SUMO HTRF inh: 16

How did Cc1ccc(NCc2ccncc2)c(Br)c1 do in these assays?
SUMO Mot1 rescue: 1; NALP1 inh: 32*; FID counter: 8; IMP-1 inh: -3; VIM-2 inhibitor: -2; SUMO HTRF inh: 27

Results for Cc1cccc(NC(=O)/C(C#N)=C/c2cn(CC(=O)NCc3ccco3)c3ccccc23)c1C ?
SUMO Mot1 rescue: 6; NALP1 inh: 20; FID counter: -19; IMP-1 inh: -3; VIM-2 inhibitor: -1; SUMO HTRF inh: 58*
